Assay results from ChEMBL document CHEMBL1955770, “Inhibition of S/G2 phase CDK4 reduces mitotic fidelity” (J Biol Chem, 2006).
Active and inactive are the calls of the source. The calls are words filed in the database; no cut-off is given here.

Tests used:
A2058 [1] = assay: Cell cycle arrest in human A2058 cells assessed as accumulation at G2/M phase at 2 uM treated 1 hr and measured 10 hr post double hydroxyurea-synchrony release using propidium iodide staining by FACS analysis (reference value: 65 %); type: functional
HeLa [2] = assay: Cell cycle arrest in human HeLa cells assessed as accumulation at G2/M phase at 2 uM treated 4 hr and measured 10 hr post double thymidine-synchrony release using propidium iodide staining by FACS analysis (reference value: 31 %); type: functional
How it was run: (§1)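 Cells harvested at set times post-release, fixed in 70% ethanol, stained with 5 μg/ml propidium iodide plus 0.5 mg/ml RNase A, and analysed by flow cytometry. Cell-cycle phase fractions calculated by ModFit.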

[3] = target: Cyclin-dependent kinase 4/cyclin D1 (Homo sapiens, UniProt P11802); assay: Inhibition of human GST-tagged CDK4-cyclin D1 using his-tagged Rb as substrate after 30 mins by scintillation counting method; type: protein-complex assay
A2058 [4] = assay: Cell cycle arrest in human A2058 cells assessed as accumulation at G1 phase at 2 uM treated 1 hr and measured 12 hr post double hydroxyurea-synchrony release using propidium iodide staining by FACS analysis (reference value: 14 %); type: functional
HeLa [5] = assay: Cell cycle arrest in Rb-deficient human HeLa cells assessed as accumulation at G2/M phase at 2 uM after 24 hrs by FACS analysis; type: functional
How it was run: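 Ethanol-fixed cells stained with propidium iodide/RNase A, DNA content read by FACS, phase and sub-diploid fractions calculated with ModFit.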

HeLa [6] = assay: Cell cycle arrest at G2 phase in human HeLa cells assessed as delay in phosphotyrosine 15 CDK2 accumulation at 2 uM treated at early S phase measured after 6-14 hr post thymidine-synchrony release by immunoblot method; type: functional, cell-based
How it was run: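 HeLa cells synchronized by double thymidine block and released, treated with 2 μM inhibitor in early S phase, or left untreated. Harvested at set times after release, lysed in NETN with phosphatase and protease inhibitors, run on SDS-PAGE and immunoblotted for cyclin B1 and phosphotyrosine 15 CDK1/2, with cyclin D3 as loading control. Detection by HRP secondary and ECL.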

SW480 = assay: Toxicity in human SW480 cells at IC50 after 3 days by MTT assay; type: cell-based; conditions: sw480, 72 h
[7] = target: Tyrosine-protein kinase Lck (Homo sapiens, UniProt P06239); assay: Inhibition of Lck using fluorescent substrate by IMAP assay
How it was run: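 Run in-house using IMAP: phosphorylated fluorescent peptide substrate binds preferentially to immobilized metal beads, which quantifies kinase activity. ATP at 3× the Km of each enzyme.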

A2058 [8] = assay: Cell cycle arrest in human A2058 cells assessed as accumulation at G1 phase at 2 uM treated 1 hr and measured 8 hr post double hydroxyurea-synchrony release using propidium iodide staining by FACS analysis; type: functional
HeLa [9] = assay: Cell cycle arrest in human HeLa cells transfected with cyclin D3 siRNA at 2 uM measured after 8 to 20 hr post hydroxyurea-synchrony release by time-lapse microscopy; type: functional, cell-based
How it was run: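 HeLa cells transfected with 20 nM cyclin D3 siRNA number 1 or scrambled siRNA, then synchronized by overnight 2 mM hydroxyurea block and released. Treated with CDK4 inhibitor, siRNA, or both; entry into mitosis followed by time-lapse microscopy.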

HeLa [10] = assay: Cell cycle arrest in human HeLa cells assessed as accumulation at G2/M phase at 2 uM treated 2 hr and measured 10 hr post double thymidine-synchrony release using propidium iodide staining by FACS analysis (reference value: 31 %); type: functional; how it was run: as §1
HeLa [11] = assay: Cell cycle arrest in human HeLa cells assessed as accumulation at G1 phase at 2 uM treated 4 hr and measured 12 hr post double thymidine-synchrony release using propidium iodide staining by FACS analysis (reference value: 81 %); type: functional
HeLa [12] = assay: Induction of abberent mitosis in synchronized human HeLa cells expressing GFP-H2B assessed as micronuclei formation at 2 uM treated 1 hr and measured 12 hr post thymidine-synchrony release by time-lapse microscopy; type: functional, cell-based
NCI-H460 = assay: Antiproliferative activity against human H460a cells assessed as inhibition of S phase after 48 hrs by MTT assay; type: functional, cell-based; conditions: NCI-H460, 48 h
How it was run: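 Cells grown in DMEM with 3 mM HEPES and 10% Serum Supreme at 37 °C, 5% CO2. Proliferation read by MTT assay 48 h after drug addition; IC50 given as mean of two separate determinations, each in duplicate.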

HeLa [13] = assay: Cell cycle arrest in human HeLa cells assessed as accumulation at S phase at 2 uM treated 4 hr and measured 8 hr post double thymidine-synchrony release using propidium iodide staining by FACS analysis (reference value: 8 %); type: functional; how it was run: as §1
HeLa [14] = assay: Induction of abberent mitosis in human HeLa cells expressing GFP-H2B assessed as micronuclei formation during interphase at 2 uM treated 1 hr and measured 24 hr post thymidine-synchrony release by time-lapse microscopy (reference value: 10%); type: functional
[15] = Cell cycle arrest in human SK-MEL-13 cells assessed as accumulation at G2/M phase at 2 uM treated 1 hr and measured 8 hr post double hydroxyurea-synchrony release using propidium iodide staining by FACS analysis (reference value: 16 %); type: functional, cell-based
How it was run: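 SK-Mel-13 cells synchronized with 2 mM hydroxyurea, then treated with 2 μM CDK4 inhibitor or left untreated 1 h after release. Harvested at indicated times post-release, ethanol-fixed, propidium iodide/RNase stained, and DNA content read by FACS. Proportions of G1, S and G2/M cells derived with ModFit.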

[16] = target: Cyclin-dependent kinase 4 (Homo sapiens) (UniProt P11802); assay: Inhibition of CDK4-mediated Rb phosphorylation at ser 795 in human HCT116 cells at IC50 after 24 hrs by immunoblot analysis; type: cell-based; conditions: HCT-116
How it was run: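 Asynchronous HCT-116 cells (DMEM, 3 mM HEPES, 10% serum, 37 °C, 5% CO₂) were given increasing inhibitor doses for 4 or 24 h. Lysis in NETN with phosphatase and protease inhibitors, then SDS-PAGE, nitrocellulose transfer and immunoblot for phospho-Rb (Ser-795) with HRP secondary and chemiluminescence.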

A2058 [17] = assay: Cell cycle arrest in human A2058 cells assessed as time taken to reach peak mitosis at 2 uM treated 1 hr and post double hydroxyurea-synchrony release using propidium iodide staining by FACS analysis; type: functional
[18] = target: Fibroblast growth factor receptor 1 (Homo sapiens) (UniProt P11362); assay: Inhibition of FGFR1 at 1 uM
[19] = target: Protein-tyrosine kinase 2-beta (Homo sapiens) (UniProt Q14289); assay: Inhibition of PTK2B at 1 uM
[20] = target: Vascular endothelial growth factor receptor 3 (Homo sapiens) (UniProt P35916); assay: Inhibition of FLT4 at 1 uM
[21] = target: Calcium/calmodulin-dependent protein kinase kinase 2 (Homo sapiens) (UniProt Q96RR4); assay: Inhibition of CAMKK2 at 1 uM
[22] = target: Calcium/calmodulin-dependent protein kinase type II subunit beta (Homo sapiens) (UniProt Q13554); assay: Inhibition of CAMK2B at 1 uM
How it was run: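 Competition binding screen across a kinase panel with compound at 1 μM. Read-out is % competition. Kinases not hit at this concentration were scored '<50'. No Kd was determined for hits.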

[23] = target: Calcium/calmodulin-dependent protein kinase kinase 1 (Homo sapiens) (UniProt Q8N5S9); assay: Inhibition of CAMKK1 at 1 uM
Chain of Calcium/calmodulin-dependent protein kinase kinase 1 (Homo sapiens) (Q8N5S9 whole entry, looked up): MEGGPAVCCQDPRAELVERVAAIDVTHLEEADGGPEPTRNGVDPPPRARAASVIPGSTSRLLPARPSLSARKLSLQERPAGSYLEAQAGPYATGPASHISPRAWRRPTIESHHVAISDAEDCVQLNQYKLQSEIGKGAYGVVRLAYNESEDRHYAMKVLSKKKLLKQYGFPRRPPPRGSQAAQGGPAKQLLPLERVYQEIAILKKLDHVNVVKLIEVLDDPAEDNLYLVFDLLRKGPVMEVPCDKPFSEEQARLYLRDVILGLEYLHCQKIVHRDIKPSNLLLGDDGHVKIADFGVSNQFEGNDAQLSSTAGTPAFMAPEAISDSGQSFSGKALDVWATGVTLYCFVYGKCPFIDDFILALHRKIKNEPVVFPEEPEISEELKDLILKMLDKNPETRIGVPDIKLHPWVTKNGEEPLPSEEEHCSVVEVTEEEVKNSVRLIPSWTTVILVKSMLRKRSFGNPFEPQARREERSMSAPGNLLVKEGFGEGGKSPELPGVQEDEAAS

Chain of Cyclin-dependent kinase 4/cyclin D1 (P11802 whole entry): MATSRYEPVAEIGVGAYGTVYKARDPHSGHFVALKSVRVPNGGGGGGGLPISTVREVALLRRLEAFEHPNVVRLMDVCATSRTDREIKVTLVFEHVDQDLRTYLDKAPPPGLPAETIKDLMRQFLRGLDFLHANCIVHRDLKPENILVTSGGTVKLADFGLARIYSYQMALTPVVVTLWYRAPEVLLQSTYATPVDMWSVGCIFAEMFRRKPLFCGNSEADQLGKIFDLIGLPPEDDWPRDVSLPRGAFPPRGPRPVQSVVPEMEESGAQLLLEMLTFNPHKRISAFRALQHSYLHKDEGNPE
Chain of Cyclin-dependent kinase 4/cyclin D1 (P24385 whole entry, further chain): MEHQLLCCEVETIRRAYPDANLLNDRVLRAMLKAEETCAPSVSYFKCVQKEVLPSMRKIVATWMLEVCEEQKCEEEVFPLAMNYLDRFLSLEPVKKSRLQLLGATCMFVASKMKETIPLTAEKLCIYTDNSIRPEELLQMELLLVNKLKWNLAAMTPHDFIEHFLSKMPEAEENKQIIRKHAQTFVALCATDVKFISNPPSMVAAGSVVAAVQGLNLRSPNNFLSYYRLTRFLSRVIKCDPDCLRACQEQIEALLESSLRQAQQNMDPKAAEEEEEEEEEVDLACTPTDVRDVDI
Chain of Cyclin-dependent kinase 4 (Homo sapiens) (P11802 whole entry): as the sequence (P11802 whole entry) above
Chain of Tyrosine-protein kinase Lck (P06239 whole entry): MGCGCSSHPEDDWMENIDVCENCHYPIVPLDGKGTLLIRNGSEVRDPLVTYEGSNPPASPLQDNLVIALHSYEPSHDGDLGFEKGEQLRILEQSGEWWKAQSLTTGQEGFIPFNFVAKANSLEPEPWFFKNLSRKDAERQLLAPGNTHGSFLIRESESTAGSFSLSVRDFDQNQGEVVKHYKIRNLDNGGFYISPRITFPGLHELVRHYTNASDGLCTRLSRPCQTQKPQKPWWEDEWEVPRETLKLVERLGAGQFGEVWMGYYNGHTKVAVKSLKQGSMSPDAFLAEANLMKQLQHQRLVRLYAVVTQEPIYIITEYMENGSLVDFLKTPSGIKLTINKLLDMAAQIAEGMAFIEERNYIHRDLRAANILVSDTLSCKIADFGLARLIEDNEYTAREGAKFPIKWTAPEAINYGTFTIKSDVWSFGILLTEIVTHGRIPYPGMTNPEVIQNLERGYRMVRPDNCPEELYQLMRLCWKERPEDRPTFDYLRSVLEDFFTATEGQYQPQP
Chain of Calcium/calmodulin-dependent protein kinase type II subunit beta (Homo sapiens) (Q13554 whole entry): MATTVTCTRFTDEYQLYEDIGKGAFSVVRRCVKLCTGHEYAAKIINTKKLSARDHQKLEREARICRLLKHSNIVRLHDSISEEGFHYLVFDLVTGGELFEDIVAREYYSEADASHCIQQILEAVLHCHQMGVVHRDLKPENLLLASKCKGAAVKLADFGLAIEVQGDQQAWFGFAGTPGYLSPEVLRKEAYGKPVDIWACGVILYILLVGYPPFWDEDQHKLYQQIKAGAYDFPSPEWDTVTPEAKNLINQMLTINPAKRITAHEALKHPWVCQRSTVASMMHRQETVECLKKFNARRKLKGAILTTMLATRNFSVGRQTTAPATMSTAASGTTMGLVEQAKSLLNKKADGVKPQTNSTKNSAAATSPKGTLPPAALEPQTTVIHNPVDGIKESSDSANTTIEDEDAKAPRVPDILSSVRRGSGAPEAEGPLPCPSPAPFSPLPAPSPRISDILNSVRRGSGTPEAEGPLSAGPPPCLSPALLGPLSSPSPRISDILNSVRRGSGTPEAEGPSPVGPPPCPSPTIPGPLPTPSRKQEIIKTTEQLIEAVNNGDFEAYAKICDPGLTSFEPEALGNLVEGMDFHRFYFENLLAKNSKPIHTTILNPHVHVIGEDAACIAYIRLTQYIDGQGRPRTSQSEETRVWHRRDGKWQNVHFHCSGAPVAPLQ
Chain of Calcium/calmodulin-dependent protein kinase kinase 2 (Homo sapiens) (Q96RR4 2-588 limits assumed): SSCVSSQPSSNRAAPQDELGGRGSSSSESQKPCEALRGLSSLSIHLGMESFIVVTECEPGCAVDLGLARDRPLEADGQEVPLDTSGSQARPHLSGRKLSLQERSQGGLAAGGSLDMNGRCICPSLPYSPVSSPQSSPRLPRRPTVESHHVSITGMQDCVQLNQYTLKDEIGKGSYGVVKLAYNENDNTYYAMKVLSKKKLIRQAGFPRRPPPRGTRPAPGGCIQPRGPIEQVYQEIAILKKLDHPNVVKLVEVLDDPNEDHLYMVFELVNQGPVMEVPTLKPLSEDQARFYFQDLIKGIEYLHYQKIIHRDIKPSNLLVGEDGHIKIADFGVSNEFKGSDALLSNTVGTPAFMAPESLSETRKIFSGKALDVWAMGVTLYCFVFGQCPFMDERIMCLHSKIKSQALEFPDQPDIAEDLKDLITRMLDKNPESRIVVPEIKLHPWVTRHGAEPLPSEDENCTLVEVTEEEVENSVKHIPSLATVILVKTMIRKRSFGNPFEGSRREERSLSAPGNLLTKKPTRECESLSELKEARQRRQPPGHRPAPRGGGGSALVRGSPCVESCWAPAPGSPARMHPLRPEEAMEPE
Chain of Vascular endothelial growth factor receptor 3 (Homo sapiens) (P35916 whole entry): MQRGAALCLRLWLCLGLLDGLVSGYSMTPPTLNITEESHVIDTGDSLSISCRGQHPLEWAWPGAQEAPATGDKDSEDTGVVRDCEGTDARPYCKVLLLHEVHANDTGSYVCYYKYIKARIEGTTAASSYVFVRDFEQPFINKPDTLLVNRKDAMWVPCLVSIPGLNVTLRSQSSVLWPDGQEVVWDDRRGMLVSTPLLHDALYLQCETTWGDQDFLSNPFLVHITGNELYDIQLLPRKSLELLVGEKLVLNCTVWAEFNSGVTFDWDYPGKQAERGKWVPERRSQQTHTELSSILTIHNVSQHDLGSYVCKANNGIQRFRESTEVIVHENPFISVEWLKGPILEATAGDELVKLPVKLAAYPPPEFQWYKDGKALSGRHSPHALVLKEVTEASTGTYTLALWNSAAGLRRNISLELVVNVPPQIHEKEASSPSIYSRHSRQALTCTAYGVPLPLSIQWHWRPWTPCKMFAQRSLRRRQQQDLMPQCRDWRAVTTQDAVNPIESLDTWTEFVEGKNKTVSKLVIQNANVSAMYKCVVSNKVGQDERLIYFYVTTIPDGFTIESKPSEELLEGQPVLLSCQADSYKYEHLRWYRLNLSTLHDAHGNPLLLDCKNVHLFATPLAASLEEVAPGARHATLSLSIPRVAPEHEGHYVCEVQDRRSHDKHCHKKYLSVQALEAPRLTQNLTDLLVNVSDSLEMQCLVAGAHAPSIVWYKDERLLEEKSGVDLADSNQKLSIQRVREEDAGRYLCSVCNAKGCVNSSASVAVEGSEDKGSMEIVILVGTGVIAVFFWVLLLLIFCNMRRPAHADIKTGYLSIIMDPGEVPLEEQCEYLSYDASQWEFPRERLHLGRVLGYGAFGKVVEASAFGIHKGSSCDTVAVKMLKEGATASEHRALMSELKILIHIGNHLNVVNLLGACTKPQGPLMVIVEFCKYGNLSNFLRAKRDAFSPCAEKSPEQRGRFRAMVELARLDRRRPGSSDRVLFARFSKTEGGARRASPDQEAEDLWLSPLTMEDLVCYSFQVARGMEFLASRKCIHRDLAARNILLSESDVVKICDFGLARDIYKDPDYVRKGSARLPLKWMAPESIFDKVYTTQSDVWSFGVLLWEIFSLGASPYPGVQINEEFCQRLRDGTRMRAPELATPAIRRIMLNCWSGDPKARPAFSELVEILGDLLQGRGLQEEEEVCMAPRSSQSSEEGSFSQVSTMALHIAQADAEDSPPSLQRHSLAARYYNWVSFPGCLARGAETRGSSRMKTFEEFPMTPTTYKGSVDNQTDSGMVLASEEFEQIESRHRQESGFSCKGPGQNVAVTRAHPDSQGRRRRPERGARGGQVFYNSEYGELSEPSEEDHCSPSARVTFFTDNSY

Row | SMILES | Activity (A2058 [1]) [%] | Activity (HeLa [2]) [%] | IC50 [3] [µM] | Activity (A2058 [4]) [%] | Activity (HeLa [5]) [%] | Activity (HeLa [6]) | Activity (SW480) | IC50 [7] [µM] | Activity (A2058 [8]) [%] | Activity (HeLa [9]) | Activity (HeLa [10]) [%] | Activity (HeLa [11]) [%] | Activity (HeLa [12]) | IC50 (NCI-H460) [µM] | Activity (HeLa [13]) [%] | Activity (HeLa [14]) [%] | Activity [15] [%] | inhibition [16] | Time (A2058 [17]) [h] | also measured
1 | COc1cccc(C(=O)c2sc(Nc3ccc(N4CCN(C(C)C)CC4)cc3)nc2N)c1 | 57 | 88 | 0.02 | 0 | 14 | Active | Toxic | > 100 | 8 | Active | 90 | 36 | Active | 1.14 | 4 | 30 | 70 | Active | 10 | 
2 | CN1CCN(c2ccc(Nc3nc(N)c(C(=O)c4ccc5c(c4)OCCO5)s3)cc2)CC1 | 57 | 88 | 0.02 | 0 | 14 | Active | Toxic | > 100 | 8 | Active | 90 | 36 | Active | 8.12 | 4 | 30 | 70 | Active | 10 | inhibition [18]: < 50%; inhibition [19]: < 50%; inhibition [20]: < 50%; inhibition [21]: < 50%; inhibition [22]: < 50%; inhibition [23]: < 50%
